Here are results for two molecules from ChEMBL document CHEMBL1124654, “Synthesis and investigation of effects of 2-[4- [[(arylamino)carbonyl]amino]phenoxy]-2-methylpropionic acids on the affinity of hemoglobin for oxygen: structure-activity relationships” (1989).

Common to all, as to assay type: functional
For experiment [1], the species on record is Homo sapiens. In words: Ability of 0.5 mm to reduce affinity of hemoglobin for oxygen is assessed from 50% partial pressure of oxygen in intact red cells. In outline:
(§1)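 Intact red cells: 30-µL aliquots of fresh heparinized normal whole blood added to 5 mL of compound diluted in 0.1 M HEPES, pH 7.4; final hemoglobin 12.5 ± 0.5 µM by spectrophotometry. Equilibrated 30 min at 37 °C, then oxygenated in the instrument chamber. P50 (mmHg PO2 at 50% deoxygenation) read from the O2-dissociation curve. Initial screen at 1 mM in duplicate.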

Experiment [2] is filed under the species Homo sapiens. In words: Ability of 1 mm to reduce affinity of hemoglobin for oxygen is assessed from 50% partial pressure of oxygen in intact red cells. The essentials:
as §1

The species entered for experiment [3] is Homo sapiens. The experiment is described as follows: Ability of 0.5 mM to reduce affinity of hemoglobin for oxygen is assessed from 50% partial pressure of oxygen in membrane free hemoglobin solution. In outline:
(§2)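 Membrane-free hemoglobin: erythrocytes washed five times in 0.15 M NaCl, lysed in 5 volumes of water, filtered through paper and then down to 0.22 µm. Compound dissolved in 0.1 M HEPES, pH 7.4, hemoglobin added to a final 12.5 ± 0.5 µM, incubated 30 min at 37 °C. P50 taken from the O2-dissociation curve. Initial screen at 1 mM in duplicate.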

For experiment [4], the species on record is Homo sapiens. In words: Ability of 1 mM to reduce affinity of hemoglobin for oxygen is assessed from 50% partial pressure of oxygen in membrane free hemoglobin solution. In outline: as §2
Experiment [5] has as its target Hemoglobin HbA (Homo sapiens) (UniProt P69905+P68871). The experiment is described as follows: Ratio of effect of compound on affinity of hemoglobin for oxygen to that of control. In outline:
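Mean P50 with compound divided by mean P50 of the respective controls. P50 measured from O2-dissociation curves at 37 °C after 30 min in 0.1 M HEPES, pH 7.4, with hemoglobin at 12.5 ± 0.5 µM, in intact red cells or membrane-free hemoglobin.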

For experiment [6], the species on record is Homo sapiens. In words: Ability of 0.05 mM to reduce affinity of hemoglobin for oxygen is assessed from 50% partial pressure of oxygen in intact red cells. The essentials:
as §1

The species entered for experiment [7] is Homo sapiens. The experiment is described as follows: Ability of 0.1 mM to reduce affinity of hemoglobin for oxygen is assessed from 50% partial pressure of oxygen in intact red cells. In outline:
as §1

Experiment [8] is filed under the species Homo sapiens. The experiment is described as follows: Ability of 0.2 mM to reduce affinity of hemoglobin for oxygen is assessed from 50% partial pressure of oxygen in intact red cells. The essentials:
as §1

The species entered for experiment [9] is Homo sapiens. In words: Ability of 0.05 mM to reduce affinity of hemoglobin for oxygen is assessed from 50% partial pressure of oxygen in membrane free hemoglobin solution. In outline:
as §2

The species entered for experiment [10] is Homo sapiens. In words: Ability of 0.1 mM to reduce affinity of hemoglobin for oxygen is assessed from 50% partial pressure of oxygen in membrane free hemoglobin solution. The essentials: as §2
The species entered for experiment [11] is Homo sapiens. In words: Ability of 0.2 mM to reduce affinity of hemoglobin for oxygen is assessed from 50% partial pressure of oxygen in membrane free hemoglobin solution. The essentials: as §2

Molecules are shown by their SMILES.

Sequence of Hemoglobin HbA (Homo sapiens) (P68871 2-147 partner limits assumed): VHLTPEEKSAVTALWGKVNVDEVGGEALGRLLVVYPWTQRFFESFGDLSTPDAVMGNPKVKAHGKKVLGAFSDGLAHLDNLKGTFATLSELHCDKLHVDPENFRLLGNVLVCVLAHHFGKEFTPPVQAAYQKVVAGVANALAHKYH
Sequence of Hemoglobin HbA (Homo sapiens) (P69905 2-142 limits assumed): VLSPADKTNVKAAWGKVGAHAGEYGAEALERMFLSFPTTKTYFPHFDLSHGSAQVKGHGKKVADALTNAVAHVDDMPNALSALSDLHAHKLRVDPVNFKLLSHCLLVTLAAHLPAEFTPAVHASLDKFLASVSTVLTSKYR

Take `CC(C)(Oc1ccc(NC(=O)Nc2ccc([N+](=O)[O-])cc2)cc1)C(=O)O`: the P50 in the experiment filed under Homo sapiens [1] is 21 mmHg; in the experiment listed under Homo sapiens [2], 26.5 mmHg; in the experiment filed under Homo sapiens [3], 13 mmHg; in the experiment filed under Homo sapiens [4] it was 19 mmHg. The Ratio in [5] is 2.79 [middle of 4 runs].
Regarding `CC(C)(Oc1ccc(NC(=O)Nc2cc(Cl)c(Cl)cc2Cl)cc1)C(=O)O`, the P50 in the experiment listed under Homo sapiens [6] amounted to 14.25 mmHg; in the experiment filed under Homo sapiens [7], 17.75 mmHg; in the experiment filed under Homo sapiens [8] it was 31 mmHg; in the experiment listed under Homo sapiens [9], 9 mmHg; in the experiment filed under Homo sapiens [10], 12 mmHg; in the experiment filed under Homo sapiens [11] it was 16.8 mmHg.
